Reference: ChEMBL document CHEMBL4266037, “Discovery and Characterization of Cyclotides from Rinorea Species” (J Nat Prod, 2018)
Positions of bridges follow the written chain, without caps; N, C: chain ends. Residues, ends and D or L forms follow the SMILES beside them.

Columns and labels:
HUVEC [1] = assay: Cytotoxicity against HUVEC after 24 hrs by MTT assay; type: cell-based; details: Homo sapiens
In short: (§1)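 Cells seeded at 3 × 10^3 per well and grown 24 h at 37 °C in 5% CO2. Media: HUVEC in 10% FBS/EBM-2 with supplements; HFF-1 in 15% FBS/DMEM; HT-29 and MDA-MB-231 in 10% FBS/DMEM; MM96L in 10% FBS/RPMI with 2 mM L-glutamine and 1 mM pyruvate. Switched to serum-free medium, then paclitaxel 0.00075–10 μM for 24 or 48 h. MTT added 3 h, formazan taken up in DMSO, A600. Triplicate; IC50 from sigmoidal fit.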

MDA-MB-231 [2] = assay: Cytotoxicity against human MDA-MB-231 after 24 hrs by MTT assay; type: functional, cell-based; details: MDA-MB-231, 24 h; in short: as §1
HT-29 [3] = assay: Cytotoxicity against human HT-29 after 24 hrs by MTT assay; type: functional, cell-based; details: HT-29, 24 h; in short: as §1
HFF-1 [4] = assay: Cytotoxicity against human HFF1 after 24 hrs by MTT assay; type: cell-based; details: HFF-1, 24 h; in short: as §1
MM96L [5] = assay: Cytotoxicity against human MM96L after 24 hrs by MTT assay; type: functional, cell-based; in short: as §1
Erythrocyte = assay: Hemolytic activity against human RBC after 1 hr; type: ADME, cell-based
In short: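 Human red blood cells exposed to test peptides at 0.003–10 μM, with melittin at 0.15–20 μM as the lysis positive control. IC50 given as mean ± SD of three biological replicates.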

HT-29 [6] = assay: Cytotoxicity against human HT-29 after 48 hrs by MTT assay; type: functional, cell-based; details: HT-29, 48 h; in short: as §1
HFF-1 [7] = assay: Cytotoxicity against human HFF1 after 48 hrs by MTT assay; type: cell-based; details: HFF-1, 48 h; in short: as §1
HUVEC [8] = assay: Cytotoxicity against HUVEC after 48 hrs by MTT assay; type: cell-based; details: Homo sapiens; in short: as §1
MDA-MB-231 [9] = assay: cells; details: Homo sapiens, MDA-MB-231, 48 h
MM96L [10] = assay: Cytotoxicity against human MM96L after 48 hrs by MTT assay; type: functional, cell-based; in short: as §1

IC50 (MDA-MB-231 [9])	Structure (SMILES)	IC50 (HUVEC [1])	IC50 (MDA-MB-231 [2])	IC50 (HT-29 [3])	IC50 (HFF-1 [4])	IC50 (MM96L [5])	IC50 (Erythrocyte)	IC50 (HT-29 [6])	IC50 (HFF-1 [7])	IC50 (HUVEC [8])	IC50 (MM96L [10])
–	CC[C@H](C)[C@@H]1NC(=O)[C@H](Cc2ccc(O)cc2)NC(=O)[C@H](CO)NC(=O)C(N)C(=O)[C@H](CC(N)=O)NC(=O)[C@H](CCCCN)NC(=O)[C@H](CCCCN)NC(=O)[C@@H]2CSSC[C@@H]3NC(=O)[C@H](CCCCN)NC(=O)CNC(=O)[C@H](CCC(N)=O)NC(=O)[C@H](C(C)C)NC(=O)[C@@H]4CSSC[C@H](NC(=O)[C@H]([C@@H](C)O)NC(=O)[C@H](CSSC[C@H](NC1=O)C(=O)NCC(=O)N[C@@H](CCC(=O)O)C(=O)N[C@@H]([C@@H](C)O)C(=O)N4)NC(=O)CNC(=O)[C@@H]1CCCN1C(=O)[C@H]([C@@H](C)O)NC(=O)[C@H](Cc1ccc(O)cc1)NC3=O)C(=O)N[C@@H](CO)C(=O)N[C@@H](Cc1c[nH]c3ccccc13)C(=O)N1CCC[C@H]1C(=O)N[C@@H]([C@@H](C)CC)C(=O)N2 (stereo partly drawn)	1600 nM	950 nM	5900 nM	2100 nM	1300 nM	> 10000 nM	–	–	–	–
–	CC[C@H](C)[C@@H]1NC(=O)[C@H](C)NC(=O)[C@H](CO)NC(=O)[C@H](CO)NC(=O)[C@H]([C@@H](C)CC)NC(=O)[C@@H]2CSSC[C@@H]3NC(=O)[C@H](C(C)C)NC(=O)[C@H](CCCCN)NC(=O)[C@H](CO)NC(=O)[C@H](CCCCN)NC(=O)[C@@H]4CSSC[C@H](NC(=O)[C@H](CO)NC(=O)[C@H](CCC(=O)O)NC(=O)CNC(=O)[C@H](CSSC[C@H](NC(=O)CNC1=O)C(=O)N[C@@H](CO)C(=O)N4)NC(=O)[C@@H]1CCCN1C(=O)[C@H]([C@@H](C)CC)NC(=O)CNC(=O)[C@H](CC(N)=O)NC(=O)[C@H](CCCNC(=N)N)NC(=O)[C@H](Cc1ccc(O)cc1)NC3=O)C(=O)N[C@@H](C(C)C)C(=O)N[C@@H](Cc1c[nH]c3ccccc13)C(=O)N[C@@H]([C@@H](C)CC)C(=O)N1CCC[C@H]1C(=O)N2 (cyclo(AIGCSCKSKVCYRNGIPCGESCVWIPCISS); disulfide 4-18, 6-22, 11-27)	350 nM	1500 nM	870 nM	1300 nM	650 nM	36000 nM	–	–	–	–
–	CC[C@H](C)[C@@H]1NC(=O)[C@@H]2CCCN2C(=O)[C@H](CC(C)C)NC(=O)CNC(=O)[C@H](CC(N)=O)NC(=O)[C@H](CCCCN)NC(=O)[C@H](Cc2ccc(O)cc2)NC(=O)[C@@H]2CSSC[C@@H]3NC(=O)[C@H](CCCCN)NC(=O)CNC(=O)[C@H](CC(C)C)NC(=O)[C@H](CC(C)C)NC(=O)[C@@H]4CSSC[C@H](NC(=O)[C@H](CO)NC(=O)[C@H](CSSC[C@H](NC1=O)C(=O)NCC(=O)N[C@@H](CCC(=O)O)C(=O)N[C@@H]([C@@H](C)O)C(=O)N4)NC(=O)CNC(=O)[C@@H]1CCCN1C(=O)[C@H]([C@@H](C)O)NC(=O)[C@H](Cc1ccc(O)cc1)NC3=O)C(=O)N[C@@H](CCCNC(=N)N)C(=O)N[C@@H](CCCNC(=N)N)C(=O)N1CCC[C@H]1C(=O)N[C@@H](C(C)C)C(=O)N2 (cyclo(CGETCLLGKCYTPGCSCRRPVCYKNGLPI); disulfide 1-15, 5-17, 10-22)	2600 nM	2300 nM	–	1900 nM	1100 nM	> 10000 nM	–	–	–	–
–	CC[C@H](C)[C@@H]1NC(=O)[C@@H]2CCCN2C(=O)[C@H](CCCCN)NC(=O)CNC(=O)[C@H](CC(N)=O)NC(=O)[C@H](CCCCN)NC(=O)[C@H](Cc2ccc(O)cc2)NC(=O)[C@H](CS)NC(=O)[C@H](CC(C)C)NC(=O)[C@H](C(C)C)NC(=O)[C@H](CCCNC(=N)N)NC(=O)[C@H](CCCCN)NC(=O)CNC(=O)[C@@H]2CSSC[C@@H]3NC(=O)[C@H]([C@@H](C)O)NC(=O)[C@H](CCC(=O)O)NC(=O)CNC(=O)[C@H](CSSC[C@H](NC(=O)CNC(=O)[C@@H]4CCCN4C(=O)[C@H]([C@@H](C)O)NC(=O)[C@H](Cc4ccc(O)cc4)NC(=O)[C@H](CS)NC(=O)[C@H](CCCCN)NC(=O)CNC(=O)[C@H](CC(C)C)NC(=O)[C@H](CC(C)C)NC3=O)C(=O)N[C@@H]([C@@H](C)O)C(=O)N2)NC1=O (cyclo(CGETCLLGKCYTPGCTCGKRVLCYKNGKPI); disulfide 1-15, 5-17)	2800 nM	4400 nM	–	1700 nM	930 nM	–	–	–	–	–
–	CC[C@H](C)[C@@H]1NC(=O)[C@@H]2CCCN2C(=O)[C@H](CC(C)C)NC(=O)CNC(=O)[C@H](CC(N)=O)NC(=O)[C@H](CCCCN)NC(=O)[C@H](Cc2ccc(O)cc2)NC(=O)[C@@H]2CSSC[C@@H]3NC(=O)[C@H](CCCCN)NC(=O)CNC(=O)[C@H](Cc4ccccc4)NC(=O)[C@H](C(C)C)NC(=O)[C@@H]4CSSC[C@H](NC(=O)[C@H](CO)NC(=O)[C@H](CSSC[C@H](NC1=O)C(=O)NCC(=O)N[C@@H](CCC(=O)O)C(=O)N[C@@H]([C@@H](C)O)C(=O)N4)NC(=O)CNC(=O)[C@@H]1CCCN1C(=O)[C@H]([C@@H](C)O)NC(=O)[C@H](CC(N)=O)NC3=O)C(=O)N[C@@H](CCCNC(=N)N)C(=O)N[C@@H](CCCNC(=N)N)C(=O)N1CCC[C@H]1C(=O)N[C@@H]([C@@H](C)CC)C(=O)N2 (cyclo(CGETCVFGKCNTPGCSCRRPICYKNGLPI); disulfide 1-15, 5-17, 10-22)	> 3000 nM	> 10000 nM	> 10000 nM	> 3000 nM	> 3000 nM	> 10000 nM	–	–	–	–
–	CC[C@H](C)[C@H](NC(=O)CN)C(=O)NCC(=O)N[C@@H](C)C(=O)N[C@H](C(=O)N[C@@H](CC(C)C)C(=O)N[C@@H](CCCCN)C(=O)N[C@H](C(=O)N[C@@H](CC(C)C)C(=O)N[C@H](C(=O)N[C@H](C(=O)NCC(=O)N[C@@H](CC(C)C)C(=O)N1CCC[C@H]1C(=O)N[C@@H](C)C(=O)N[C@@H](CC(C)C)C(=O)N[C@H](C(=O)N[C@@H](CO)C(=O)N[C@@H](Cc1c[nH]c2ccccc12)C(=O)N[C@H](C(=O)N[C@@H](CCCCN)C(=O)N[C@@H](CCCNC(=N)N)C(=O)N[C@@H](CCCCN)C(=O)N[C@@H](CCCNC(=N)N)C(=O)N[C@@H](CCC(N)=O)C(=O)N[C@@H](CCC(N)=O)C(N)=O)[C@@H](C)CC)[C@@H](C)CC)[C@@H](C)O)[C@@H](C)O)C(C)C)C(C)C [MELITTIN]	–	–	–	–	–	960 nM	–	–	–	–
1 nM	CC(=O)O[C@H]1C(=O)[C@@]2(C)[C@H]([C@H](OC(=O)c3ccccc3)[C@]3(O)C[C@H](OC(=O)[C@H](O)[C@@H](NC(=O)c4ccccc4)c4ccccc4)C(C)=C1C3(C)C)[C@]1(OC(C)=O)CO[C@@H]1C[C@@H]2O [PACLITAXEL]	> 10000 nM	200 nM	70 nM	> 10000 nM	> 10000 nM	–	10 nM	> 10000 nM	> 10000 nM	> 10000 nM
